Results taken from ChEMBL document CHEMBL4024793, “Development of Stem-Cell-Mobilizing Agents Targeting CXCR4 Receptor for Peripheral Blood Stem Cell Transplantation and Beyond” (J Med Chem, 2018).

Assays:
Rattus norvegicus [1] = assay: Cardiotoxicity in Sprague-Dawley rat assessed as effect on heart size at 50 mg/kg/day, sc administered for 14 days relative to control; type: toxicity, organism-based; settings: in vivo, 336 h
Summary of the method: (§1)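 Non-GLP 14-day repeated-dose study in SD rats given 50 mg/kg/day SC. Major organs (liver, kidney, lung, heart) compared with vehicle for size, weight and colour. Blood analysed for hematological and biochemical parameters.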

[2] = target: C-X-C chemokine receptor type 1 (Homo sapiens) (UniProt P25024); assay: Antagonist activity at human CXCR1 expressed in CHOK1 cells assessed as inhibition of interleukin-8-induced cAMP accumulation at 10 uM preincubated for 30 mins followed agonist addition measured after 30 to 60 mins; type: functional, cell-based
Summary of the method: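 GPCR cAMP assay with a single test concentration of 10 μM; result expressed as percentage inhibition for each chemokine receptor.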

[3] = target: C-X-C chemokine receptor type 4 (Homo sapiens, UniProt P61073); assay: Displacement of [125I]CXCL12 from human CXCR4 expressed in HEK293 cell membranes after 1.5 hrs by Topcount method
Mus musculus [4] = assay: In vivo antagonist activity at CXCR4 in C57BL/6 mouse assessed as induction of lymphocytes molization at 35 mg/kg, sc measured after 2 hrs relative to AMD3100; type: functional; design: scale not given: the % may be the effect or the level left
Summary of the method: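 C57BL/6 mice given a single SC injection at 6 or 35 mg/kg. Blood collected 2 h after dosing and analysed for total white blood cells, neutrophils, lymphocytes and monocytes.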

Rattus norvegicus [5] = assay: Cardiotoxicity in Sprague-Dawley rat assessed as effect on heart weight at 50 mg/kg/day, sc administered for 14 days relative to control; type: toxicity, organism-based; settings: in vivo, 336 h; summary of the method: as §1
Rattus norvegicus [6] = assay: Renal toxicity in Sprague-Dawley rat assessed as effect on kidney color at 50 mg/kg/day, sc administered for 14 days relative to control; type: organism-based; settings: in vivo, 336 h; summary of the method: as §1
Rattus norvegicus [7] = assay: Renal toxicity in Sprague-Dawley rat assessed as effect on kidney size at 50 mg/kg/day, sc administered for 14 days relative to control; type: organism-based; settings: in vivo, 336 h; summary of the method: as §1
Mus musculus [8] = assay: Induction of hematopoietic stem cell mobilization in C57BL/6 mouse assessed as induction of movement of HSCs and EPCs into peripheral circulation at 35 mg/kg, sc measured after 2 hrs by flow cytometric analysis relative to control; type: functional

Chain of C-X-C chemokine receptor type 1 (Homo sapiens) (P25024 whole entry): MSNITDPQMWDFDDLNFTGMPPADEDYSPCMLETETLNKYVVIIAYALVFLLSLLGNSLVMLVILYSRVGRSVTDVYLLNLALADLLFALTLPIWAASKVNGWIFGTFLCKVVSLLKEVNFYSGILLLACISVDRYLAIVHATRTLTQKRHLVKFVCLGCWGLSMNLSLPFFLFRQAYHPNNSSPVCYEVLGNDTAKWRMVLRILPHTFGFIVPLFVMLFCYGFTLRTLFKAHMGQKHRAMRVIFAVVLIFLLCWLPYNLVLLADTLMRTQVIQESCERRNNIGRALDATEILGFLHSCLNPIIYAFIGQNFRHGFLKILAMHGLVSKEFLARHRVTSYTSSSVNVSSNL
Chain of C-X-C chemokine receptor type 4 (P61073 whole entry): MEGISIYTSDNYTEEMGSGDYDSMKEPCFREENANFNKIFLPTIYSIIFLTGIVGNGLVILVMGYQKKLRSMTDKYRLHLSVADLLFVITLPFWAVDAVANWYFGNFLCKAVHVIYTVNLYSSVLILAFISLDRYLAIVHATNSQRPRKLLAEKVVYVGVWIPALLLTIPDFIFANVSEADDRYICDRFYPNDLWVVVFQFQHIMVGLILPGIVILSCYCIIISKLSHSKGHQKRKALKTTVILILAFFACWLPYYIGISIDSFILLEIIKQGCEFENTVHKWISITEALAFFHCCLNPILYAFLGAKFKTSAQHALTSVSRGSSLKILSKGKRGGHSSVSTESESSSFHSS

Cc1cc(NC2CCN(C(=O)CCNCC(=O)O)CC2)nc(NCc2cn(CCCNCCCNC3CCCCC3)nn2)n1
Activity (Rattus norvegicus [1]): Non-Toxic
Efficacy [2]: 0.3%
IC50 [3]: 34.2 nM
Activity (Mus musculus [4]): 30 - 50%
Activity (Rattus norvegicus [5]): Non-Toxic
Activity (Rattus norvegicus [6]): Non-Toxic
Activity (Rattus norvegicus [7]): Non-Toxic
fold change (FC) (Mus musculus [8]): 7
